High-throughput results: PubChem, The Scripps Research Institute Molecular Screening Center
TAAR1 agonist = agonists of human TAAR1 | Q96RJ0 | CHO RD-HGA16 TAAR1, Fluo-8 calcium fluorescence; vehicle wells 0%, saturating PEA agonist 100% | activation, % at 3 µM | hit rate 0.99% among 360,000;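 active = activation above the mean activation of all test compounds in the run plus 3 SD, cut at about 38% in these data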
Target sequence (Q96RJ0 whole entry, looked up): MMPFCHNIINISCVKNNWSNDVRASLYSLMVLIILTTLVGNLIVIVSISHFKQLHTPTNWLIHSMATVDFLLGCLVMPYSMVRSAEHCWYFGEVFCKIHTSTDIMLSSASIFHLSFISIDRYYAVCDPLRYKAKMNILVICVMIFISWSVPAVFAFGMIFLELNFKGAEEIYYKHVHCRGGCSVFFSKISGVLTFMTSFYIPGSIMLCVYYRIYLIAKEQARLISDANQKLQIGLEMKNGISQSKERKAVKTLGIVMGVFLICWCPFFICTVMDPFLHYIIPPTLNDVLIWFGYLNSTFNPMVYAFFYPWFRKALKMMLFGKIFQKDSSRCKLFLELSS
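Benchmarks: low control DMSO, high control PEA (EC100); System: CHO RD-HGA16 cells carrying human TAAR1 plus Gα16; Detection: Fluo-8 fluorescence, 5 s baseline then 140 s kinetic read; Schedule: 17-24 h plating, Fluo-8 75 min 37 °C, 30 min RT; Read-out basis: % activation from peak over basal fluorescence ratio, DMSO-to-PEA scaled.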
CHO parental Ca = counter-screen: ATP calcium response change in parental CHO cells; parental CHO-K1, ATP-induced calcium, Fluo-8 fluorescence; inhibition, % at 5.6 µM; hit rate 0.63% among 330,000; AID 463079;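 active = inhibition above that plate's mean sample inhibition plus 3 SD, cut at about 26% in these data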;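 note: 0% = ATP-challenged DMSO wells and 100% = DMSO wells without ATP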
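Material: parental CHO cells / Compound: single nominal dose of 5.6 µM per compound / Signal: Fluo-8 fluorescence / Replicates: singlicate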
TAAR1 antag = antagonists of human TAAR1. Q96RJ0. AID 624466. CHO RD-HGA16 TAAR1, Fluo-8 calcium fluorescence, antagonist. hit rate 1.5% among 360,000. inhibition, % at 3 µM;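 active = inhibition above a per-plate cutoff, the mean inhibition of test compounds on that plate plus 3 SD, cut at about 49% in these data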;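 note: 0% = DMSO plus EC80 beta-PEA response and 100% = DMSO alone without agonist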
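test system = CHO RD-HGA16 cells bearing hTAAR1 | replication = singlicate | controls = DMSO-only wells and EC80 β-PEA-stimulated wells | reagent = EC80 β-phenethylamine stimulus | read-out basis = percent inhibition of PEA-evoked calcium signal, max/basal emission ratio | schedule = seeding 17-24 h prior, 75-min 37 °C, 30-min RT dye loading | signal = kinetic Fluo-8 calcium fluorescence measurement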
OX1R antag-1 = antagonists of human orexin 1 receptor; O43613; CHO/OX1R cells, Fluo-8 calcium fluorescence, orexin A; inhibition, % at 5 µM; hit rate 0.43% among 330,000; AID 434989;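 active = inhibition above its plate's threshold, mean inhibition of all tested compounds on the plate plus 3 SD, cut at about 37% in these data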;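 note: 0% = orexin A challenge wells and 100% = SB-334867-A antagonist wells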
OX1R antag-2 = blocks the human orexin 1 receptor. O43613. OX1R-expressing cells, FRET antagonist read-out. inhibition, % at 6.6 µM. hit rate 1.8% among 330,000. AID 485270; in the data active = inhibition mostly above about 38%, no sharp cut-off; inactive = mostly below about 40%;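 note: 0% = agonist challenge alone and 100% = reference antagonist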
Starred values were filed as active, the others as inactive; x = no result given. Hits are enriched below; roughly 4% of the tested compounds scored in any of these assays.

SMILES	TAAR1 agonist	CHO parental Ca	TAAR1 antag	OX1R antag-1	OX1R antag-2
COC(=O)[C@@H](NC(=O)NCc1cccs1)C(C)C	10	-6	3	6	5
CC(C)(C)c1ccc(NC(=O)Nc2ccc(F)cc2)cc1	12	62*	94*	64*	29
NC(N)=N/N=C/c1cccc(Cl)c1Cl	42*	-10	17	-11	-5
Nc1c(C(=O)c2cccs2)oc2ccccc12	14	-8	-6	6	68*
O=C(CSc1nc2ccc(Cl)cc2[nH]1)c1c[nH]c2ccccc12	12	-9	26	-4	41*
O=C(Nc1ncc([N+](=O)[O-])s1)c1ccccc1Br	8	4	16	-2	43*
COc1cccc(Nc2nc(C(N)Cc3ccc(Cl)cc3)cs2)n1 (stereo not drawn)	65*	x	55*	x	x
NC(c1csc(NC(=O)Nc2ccc(OC(F)(F)F)cc2)n1)C1CCCCC1 (stereo not drawn)	47*	x	8	x	x
CCN(C(=O)COc1cc(=O)n(CC)c2ccccc12)c1cccc(Cl)c1	12	-12	3	-31	47*
C=CCn1c(NC(=O)c2ccccc2Cl)c(C#N)c2nc3ccccc3nc21	16	8	18	-3	69*
CC(C)CNc1ncnc2c1ncn2[C@H]1CN(CCc2ccccc2)C[C@@H](CO)O1	41*	x	-11	x	x
Cc1ccc(S(=O)(=O)N2CCCC(C(=O)Nc3cccnc3)C2)cc1 (stereo not drawn)	16	-20	7	-36	18
COC(=O)c1c(C(=O)OC)c2ccccn2c1C(=O)c1ccc([N+](=O)[O-])cc1	6	-15	2	-22	17
O=C(Cc1ccc(Cl)cc1Cl)Nc1ccncc1Cl	1	31*	16	1	22
Cc1cc(C(=O)COC(=O)c2ccc([N+](=O)[O-])o2)c(C)n1CC1CCCO1 (stereo not drawn)	2	0	-27	-12	67*
O=[N+]([O-])c1ccc(NC(=S)NCCc2ccc(Cl)cc2)cc1	8	69*	57*	64*	71*
CCCCn1c(SCC(=O)NNC(=O)c2ccccc2)n[nH]c1=O	-2	1	3	-8	4
O=C(Nn1c(O)c(C=C2N=c3ccccc3=N2)sc1=S)c1ccc(Cl)cc1	12	-8	13	-9	8
CCCOc1ccc(-c2c(C(=O)N/N=C/c3ccc(C)cc3)nnn2-c2nonc2N)cc1	37	-36	-68	-18	8
COC(=O)Nc1ccc(S(=O)(=O)N2CCC(C)CC2)cc1	6	-8	1	1	12
CCn1c(=NC(=O)CS(=O)(=O)c2ccc(F)cc2)sc2cccc(OC)c21	3	20	14	0	14
CN(c1ccccc1)S(=O)(=O)c1cccc(NC(=O)c2ccc3ncsc3c2)c1	9	2	60*	21	54
CCOC(=O)C(CNc1ccc(O)cc1)NC(=O)c1ccccc1 (stereo not drawn)	1	x	16	x	x
Cc1ccc(CNC(=O)c2cc3c(=O)n4ccccc4nc3n(CC3CCCO3)c2=N)cc1 (stereo not drawn)	x	-18	x	-49	66*
O=C(NC1CCOCC1)C1CCC(=O)N(CCc2ccc(Cl)cc2)C1 (stereo not drawn)	1	4	-1	-17	-1
SMILES	TAAR1 agonist	CHO parental Ca	TAAR1 antag	OX1R antag-1	OX1R antag-2
COc1ccc(OCC(=O)Nn2c(-c3ccc(C)cc3)nc3ccccc3c2=O)cc1	6	-17	-10	-13	19
O=C(c1cccc(S(=O)(=O)N2CCN(c3ccc(F)cc3)CC2)c1)N1CCCC(C(F)(F)F)C1 (stereo not drawn)	0	37*	-6	-4	20
CCOC(=O)/C(=C\c1ccc([N+](=O)[O-])o1)NC(=O)c1ccccc1	x	-17	x	-27	43*
Cc1ccc(N(CC(=O)NC(C)(C)C)C(=O)CS(=O)CC(=O)Nc2ccc3c(c2)OCO3)cc1 (stereo not drawn)	6	-9	-14	-3	35
O=C1[C@H](Cc2ccccc2)NCCCC[C@@H](c2ccc(Cl)cc2)N1Cc1ccccc1	39*	x	17	x	x
COC(=O)c1ccc(NC(=O)Nc2ccc(F)c(Cl)c2)cc1	20	41*	41	19	59*
O=C1NC[C@H](c2ccccc2)OC(=O)[C@@H](Cc2ccc(F)cc2)C/C=C\C[C@H]1CC(=O)N(CCO)Cc1ccccc1	49*	-15	81*	36	56*
COc1ccc(NC(=S)NC(=O)Cc2ccccc2)c(OC)c1	25	-17	15	-17	-3
Cc1ccc(N(C)S(=O)(=O)c2c[nH]c3ccc([N+](=O)[O-])cc23)cc1	3	-8	51*	3	8
O=C(O)C1=CC[C@@H](c2ccc(Cl)cc2)N(S(=O)(=O)c2ccc(Cl)cc2)[C@H]1c1cccc(Cl)c1	6	78*	64*	37	85*
CC(NC(=O)c1cc(COc2ccccc2)on1)c1nccs1 (stereo not drawn)	-1	-12	-11	-5	9
Cc1ccc(-c2noc(CN(C(=O)Cc3ccccc3)C(C)C)n2)cc1	5	-11	3	-6	52*
CCOC(=O)/C(C#N)=C1/C=C(C)NC(c2ccccc2O)=N1	5	-3	21	25	40*
CC(=O)N1c2ccc(S(=O)(=O)N3CCC(C(=O)Nc4cccc(C(F)(F)F)c4)CC3)cc2CC1C (stereo not drawn)	3	55*	10	23	11
Cc1cc(Br)cn2c(Cc3ccccc3C(F)(F)F)c(-c3ccco3)nc12	1	x	-14	x	x
CC(C)C(=O)N(c1cc2sc(=O)oc2c2ccccc12)S(=O)(=O)c1cccs1	7	87*	17	68*	38
Cc1[nH]c2ccccc2c1C(=O)C(=O)NCCc1c[nH]c2ccccc12	45*	-14	75*	-10	36
CCc1nc2ccc(C(=O)NCc3ccccc3OC)cn2c1N(C)Cc1ccc(OC)cc1	-3	x	51*	x	x
Cc1nnc2ccc(-c3ccc(NS(=O)(=O)c4ccccc4)cc3)nn12	4	x	-16	x	x
Fc1ccc2cnc(-c3ccccc3)c(-c3cccc(C(F)(F)F)c3)c2c1	-1	-29	24	-42	15
CCOP(=O)(OCC)C(NC(=O)c1cc([N+](=O)[O-])cc([N+](=O)[O-])c1)C(F)(F)F (stereo not drawn)	3	-17	4	-26	67*
Cn1c(SCC(=O)NNC(=O)Cc2ccccc2)nnc1-c1ccccc1	4	-13	-16	-9	7
CC(C(=O)N1CCc2ccccc21)N1CCN(c2cccc(C(F)(F)F)c2)CC1 (stereo not drawn)	0	-34	-7	-39	20
COc1ccc(-n2cc(C#N)c(=O)n(Cc3ccc(F)cc3)c2=O)cc1	12	-10	12	-25	4
CC1=C(C(=O)OCC2CCCO2)C(c2ccc(Cl)cc2)NC(=O)N1 (stereo not drawn)	1	-5	4	-21	0
Nc1nc(-c2ccccc2)nc(-c2ccccc2O)n1	1	-9	21	7	52*
O=C(O)CN1C(=O)c2ccc(Oc3ccc([N+](=O)[O-])cc3)cc2C1=O	5	-1	2	11	53*
COc1ccc(C(=O)Oc2cc(N)n(S(=O)(=O)c3ccc(C)cc3)n2)cc1	2	-20	3	-17	28
c1ccc(SCc2nc(-c3ccncc3)no2)cc1	10	-4	-1	-14	29
CC(C)c1ccc(CC(=O)N2CCC2(C)C(=O)NCc2cccc3ccccc23)cc1 (stereo not drawn)	6	x	36	x	x
